Active and inactive are the calls of the source. The calls are words filed in the database; no cut-off is given here.
Tests used:
[1] = biological target: T1, Peroxisome proliferator-activated receptor alpha (Homo sapiens, UniProt Q07869); assay: Binding affinity to PPARalpha (unknown origin) assessed as thermodynamic dissociation constant by SPR assay; settings: read-out: Kd
T1 sequence (Q07869 whole entry): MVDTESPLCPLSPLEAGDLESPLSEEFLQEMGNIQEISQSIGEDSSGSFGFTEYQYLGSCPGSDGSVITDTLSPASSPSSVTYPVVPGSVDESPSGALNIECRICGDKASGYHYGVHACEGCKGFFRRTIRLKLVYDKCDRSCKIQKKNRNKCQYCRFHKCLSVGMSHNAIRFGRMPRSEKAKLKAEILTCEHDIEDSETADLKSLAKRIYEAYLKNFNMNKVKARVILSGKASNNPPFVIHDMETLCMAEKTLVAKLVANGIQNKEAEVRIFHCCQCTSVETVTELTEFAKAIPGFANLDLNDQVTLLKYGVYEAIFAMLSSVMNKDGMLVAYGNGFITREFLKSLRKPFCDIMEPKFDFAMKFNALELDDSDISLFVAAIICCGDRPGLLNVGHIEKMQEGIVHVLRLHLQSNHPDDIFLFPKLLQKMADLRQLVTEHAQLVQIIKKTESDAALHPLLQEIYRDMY

[2] = biological target: T2, Peroxisome proliferator-activated receptor alpha (Homo sapiens) (UniProt Q07869); assay: Agonist activity at PPARalpha in human HepG2 cells assessed as increase in CAC protein expression level at 1 uM after 48 hrs by Western blot method; format: cell-based
T2 sequence (whole entry): T1 sequence (Q07869 whole entry)
Procedure, shortened: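 HepG2 serum-depleted 24 h, then treated 48 h with 1 μM compound (Wy-14,643 at 50 μM as reference). Nitrocellulose immunoblots probed for CAC, CPT1 or PPARα with β-actin loading control, chemiluminescent detection; band densitometry expressed as fold change versus untreated cells; three independent experiments.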

[3] = biological target: T3, Bile acid receptor (Homo sapiens) (UniProt Q96RI1); assay: Agonist activity at GAL4-fused human FXR LBD expressed in human HepG2 cells up to 2 uM after 20 hrs by luciferase reporter gene assay; format: cell-based
T3 sequence (whole entry): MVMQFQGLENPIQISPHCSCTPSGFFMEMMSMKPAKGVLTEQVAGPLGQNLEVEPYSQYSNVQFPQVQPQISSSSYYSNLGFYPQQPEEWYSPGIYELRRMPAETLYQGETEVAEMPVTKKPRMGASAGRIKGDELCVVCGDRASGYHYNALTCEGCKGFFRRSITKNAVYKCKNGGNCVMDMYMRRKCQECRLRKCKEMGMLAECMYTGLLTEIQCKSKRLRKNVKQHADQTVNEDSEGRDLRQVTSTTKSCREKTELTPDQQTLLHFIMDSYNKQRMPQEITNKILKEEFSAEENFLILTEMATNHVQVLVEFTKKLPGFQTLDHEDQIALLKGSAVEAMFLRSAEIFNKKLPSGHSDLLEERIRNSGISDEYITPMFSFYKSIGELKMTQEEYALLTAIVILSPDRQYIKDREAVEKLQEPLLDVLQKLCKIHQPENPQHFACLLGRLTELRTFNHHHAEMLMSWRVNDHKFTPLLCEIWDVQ
Procedure, shortened: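 HepG2 in MEM/10% FBS, calcium-phosphate co-transfection 24 h after seeding with GAL4-FXR-LBD (30 ng), pGAL5TKpGL3 luciferase reporter (100 ng) and pCMVβgal (250 ng); 4 h later, 20 h ligand exposure in triplicate. Luciferase normalized to β-galactosidase (ONPG); efficacy as % of maximal fold induction of chenodeoxycholic acid reference; tested up to 2 μM.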

[4] = biological target: T2, Peroxisome proliferator-activated receptor alpha (Homo sapiens); assay: Agonist activity at PPARalpha assessed as induction of positive regulatory loop based receptor transcriptional activation by measuring upregulation of PPARalpha mRNA level in human HepG2 cells at 1 uM after 24 hrs by RT-PCR method; format: cell-based
Procedure, shortened: (§1)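 Serum-free HepG2 exposed 24 h to 1 μM test agent (Wy-14,643 reference at 50 μM). RNA extracted from 1x10⁶ cells; TaqMan real-time RT-PCR for CAC, CPT1 or PPARα, normalized to β-actin. Mean ± SD of three independent duplicate experiments; one-way ANOVA with Bonferroni test.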

[5] = biological target: T2, Peroxisome proliferator-activated receptor alpha (Homo sapiens); assay: Agonist activity at PPARalpha in human HepG2 cells assessed as increase in CAC mRNA level at 1 uM after 24 hrs by RT-PCR method; format: cell-based; procedure, shortened: as §1
[6] = biological target: T4, Peroxisome proliferator-activated receptor delta (Homo sapiens, UniProt Q03181); assay: Binding affinity to PPARdelta (unknown origin) assessed as thermodynamic dissociation constant by SPR assay
T4 sequence (Q03181 whole entry): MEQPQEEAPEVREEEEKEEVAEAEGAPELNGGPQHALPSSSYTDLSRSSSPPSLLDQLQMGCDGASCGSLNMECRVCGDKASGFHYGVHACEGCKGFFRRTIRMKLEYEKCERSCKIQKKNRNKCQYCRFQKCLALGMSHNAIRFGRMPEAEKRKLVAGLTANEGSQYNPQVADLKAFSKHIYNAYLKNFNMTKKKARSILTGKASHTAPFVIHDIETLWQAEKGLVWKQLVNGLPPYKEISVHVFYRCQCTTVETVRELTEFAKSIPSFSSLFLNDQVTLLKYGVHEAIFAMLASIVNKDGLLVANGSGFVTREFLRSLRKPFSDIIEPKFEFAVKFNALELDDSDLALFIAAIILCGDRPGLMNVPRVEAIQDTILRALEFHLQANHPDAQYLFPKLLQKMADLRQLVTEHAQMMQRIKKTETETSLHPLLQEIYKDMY

[7] = biological target: T1, Peroxisome proliferator-activated receptor alpha; assay: Binding affinity to PPARalpha (unknown origin) assessed as kinetic dissociation constant by SPR assay
[8] = test system: HEK-293T; assay: Effect on p21waf1/cip1 protein expression in HEK293T cells at 10 uM after 48 hrs by Western blot method; format: cell-based; settings: human
Procedure, shortened: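 HT-29 or HEK293T cells in DMEM/10% FBS treated 48 h with 10 μM compound (DMSO vehicle, final below 0.1%). RIPA lysates (with protease inhibitors), 80 μg protein per lane immunoblotted for p21waf1/cip1 with β-actin loading control; densitometric p21/β-actin ratio, mean ± SD of at least three independent experiments.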

Structure (SMILES) | Kd [1] | Activity [2] | Activity [3] | Activity [4] | Activity [5] | Kd [6] | Kd [7] | Activity [8]
C[C@@H](Oc1ccc(Cc2ccc(OCc3coc(-c4ccccc4)n3)cc2)cc1)C(=O)O | 0.86 nM | Active | inactive | Active | Active | Not Active | 0.025 s⁻¹ | Non-Toxic
C[C@H](Oc1ccc(Cc2ccc(OCc3coc(-c4ccccc4)n3)cc2)cc1)C(=O)O | 0.75 nM | Active | inactive | Active | Active | Not Active | 0.016 s⁻¹ | Non-Toxic
